These results are taken from ChEMBL document CHEMBL1134575, “Synthesis, molecular modeling, and structure-activity relationship of benzophenone-based CAAX-peptidomimetic farnesyltransferase inhibitors” (J Med Chem, 2001).

One assay has as its target T1, Farnesyltransferase (Saccharomyces cerevisiae S288c, UniProt P22007+P29703).
T1 sequence (P29703 whole entry): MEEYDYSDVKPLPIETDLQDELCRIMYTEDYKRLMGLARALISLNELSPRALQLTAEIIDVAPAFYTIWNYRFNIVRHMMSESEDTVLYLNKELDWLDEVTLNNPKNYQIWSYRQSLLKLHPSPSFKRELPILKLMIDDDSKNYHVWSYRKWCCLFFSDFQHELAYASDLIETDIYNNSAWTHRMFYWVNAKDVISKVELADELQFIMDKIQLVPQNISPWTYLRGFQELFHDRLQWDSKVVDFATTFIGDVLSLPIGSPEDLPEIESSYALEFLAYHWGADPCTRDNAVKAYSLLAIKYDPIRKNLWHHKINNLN
T1 sequence (P22007 whole entry): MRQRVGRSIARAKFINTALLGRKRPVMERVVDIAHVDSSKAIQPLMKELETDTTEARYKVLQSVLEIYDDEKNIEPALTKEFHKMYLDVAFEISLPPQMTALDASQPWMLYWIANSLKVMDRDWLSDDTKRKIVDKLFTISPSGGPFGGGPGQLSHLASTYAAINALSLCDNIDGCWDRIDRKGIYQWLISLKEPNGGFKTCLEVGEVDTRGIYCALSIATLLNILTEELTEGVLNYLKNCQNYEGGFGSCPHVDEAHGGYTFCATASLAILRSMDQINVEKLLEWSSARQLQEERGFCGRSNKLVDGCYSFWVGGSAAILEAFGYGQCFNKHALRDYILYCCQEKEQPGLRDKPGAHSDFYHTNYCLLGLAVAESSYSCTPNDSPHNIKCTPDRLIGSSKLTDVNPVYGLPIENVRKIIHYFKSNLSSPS
The assay can be described thus: Inhibitory activity against farnesyltransferase. Format: protein-complex assay.
Settings: not given
The method, boiled down:
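Yeast FTase, GST fused at the N-terminus of the β-subunit, expressed in E. coli DH5α and purified on glutathione-agarose. Buffer: 50 mM Tris/HCl pH 7.4, 5 mM MgCl2, 10 μM ZnCl2, 5 mM DTT. Substrates: 7 μM dansyl-GCVLS, 20 μM FPP. Inhibitor in 1% DMSO. IC50 from initial velocities at four or five concentrations, three independent runs, mean ± SD.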
In turn, `N[C@@H](CS)C(=O)Nc1ccc(NC(=O)Cc2ccccc2)c(C(=O)c2ccccc2)c1` came in with an IC50 of 650 nM.
As to `CC(C(=O)Nc1ccc(NC(=O)[C@@H](N)CS)cc1C(=O)c1ccccc1)c1ccccc1` (stereo not given in full), the IC50 came out at 650 nM.
In turn, `N[C@@H](CS)C(=O)Nc1ccc(NC(=O)Cc2ccc(Cl)cc2Cl)c(C(=O)c2ccccc2)c1` had a concentration for half-maximal inhibition (IC50) of 120 nM.
In turn, `N[C@@H](CS)C(=O)Nc1ccc(NC(=O)Cc2ccc([N+](=O)[O-])cc2)c(C(=O)c2ccccc2)c1` displayed a half-maximal inhibitory concentration (IC50) of 115 nM.
The same measure, in the same setting: with `N[C@@H](CS)C(=O)Nc1ccc(NC(=O)Cc2cc(Cl)ccc2Cl)c(C(=O)c2ccccc2)c1` the figure was 2400 nM.
The same measure, in the same setting: with `N[C@@H](CS)C(=O)Nc1ccc(NC(=O)Cc2c(Cl)cccc2Cl)c(C(=O)c2ccccc2)c1` the figure was 340 nM; with `N[C@@H](CS)C(=O)Nc1ccc(NC(=O)C(=O)c2ccccc2)c(C(=O)c2ccccc2)c1`, 1420 nM; with `CC(=O)Nc1ccc(NC(=O)[C@@H](N)CS)cc1C(=O)c1ccccc1`, 7600 nM.
Regarding `N[C@@H](CS)C(=O)Nc1ccc(NC(=O)c2ccccc2)c(C(=O)c2ccccc2)c1`, half-maximal inhibition (IC50) required 4780 nM.
Still for that read-out and setting: the figure for `N[C@@H](CS)C(=O)Nc1ccc(NC(=O)Cc2ccc(Br)cc2)c(C(=O)c2ccccc2)c1` is 76 nM.
For the compound `COC(=O)CCC(=O)Nc1ccc(NC(=O)[C@@H](N)CS)cc1C(=O)c1ccccc1`, inhibition was half-maximal at 1800 nM (IC50).
Turning to `CC(CC(=O)Nc1ccc(NC(=O)[C@@H](N)CS)cc1C(=O)c1ccccc1)CC(C)(C)C` (stereo not given in full), the half-maximal inhibitory concentration (IC50) amounted to 8600 nM.
Take `N[C@@H](CS)C(=O)Nc1ccc(NC(=O)Cc2cccc3ccccc23)c(C(=O)c2ccccc2)c1`: 380 nM corresponded to half-maximal inhibition (IC50).
In turn, `COc1ccc(CC(=O)Nc2ccc(NC(=O)[C@@H](N)CS)cc2C(=O)c2ccccc2)cc1` came in with an IC50 of 545 nM.
For the compound `N[C@@H](CS)C(=O)Nc1ccc(NS(=O)(=O)Cc2ccccc2)c(C(=O)c2ccccc2)c1`, the half-inhibitory concentration (IC50) was 85 nM.
On the same count and under the same terms, the figure for `Cc1ccc(CC(=O)Nc2ccc(NC(=O)[C@@H](N)CS)cc2C(=O)c2ccccc2)cc1` is 77 nM; for `N[C@@H](CS)C(=O)Nc1ccc(NC(=O)C(c2ccccc2)c2ccccc2)c(C(=O)c2ccccc2)c1` it is 36 nM; for `N[C@@H](CS)C(=O)Nc1ccc(NC(=O)c2cccc3ccccc23)c(C(=O)c2ccccc2)c1` it is 4600 nM.
Take `N[C@@H](CS)C(=O)Nc1ccc(NC(=O)Cc2cc(Cl)cc(Cl)c2)c(C(=O)c2ccccc2)c1`: the midpoint of inhibition, the IC50, lay at 535 nM.
The compound `N[C@@H](CS)C(=O)Nc1ccc(NC(=O)CCc2ccccc2)c(C(=O)c2ccccc2)c1` registered an IC50 of 1290 nM.
The same measure, in the same setting: the figure for `N[C@@H](CS)C(=O)Nc1ccc(NC(=O)Cc2cccc(Cl)c2Cl)c(C(=O)c2ccccc2)c1` is 420 nM; for `Cc1ccc(CS(=O)(=O)Nc2ccc(NC(=O)[C@@H](N)CS)cc2C(=O)c2ccccc2)cc1` it is 100 nM.
On the same count and under the same terms, the figure for `N[C@@H](CS)C(=O)Nc1ccc(NC(=O)Cc2ccc3ccccc3c2)c(C(=O)c2ccccc2)c1` is 460 nM; for `N[C@@H](CS)C(=O)Nc1ccc(NC(=O)CCC(=O)O)c(C(=O)c2ccccc2)c1` it is 700 nM.
On the same count and under the same terms, with `N[C@@H](CS)C(=O)Nc1ccc(NC(=O)Cc2ccc(Cl)cc2)c(C(=O)c2ccccc2)c1` the figure was 105 nM.
For the compound `N[C@@H](CS)C(=O)Nc1ccc(NC(=O)Cc2ccc(Cl)c(Cl)c2)c(C(=O)c2ccccc2)c1`, half-maximal inhibition (IC50) was put at 480 nM.
Compound `Cc1cccc(CC(=O)Nc2ccc(NC(=O)[C@@H](N)CS)cc2C(=O)c2ccccc2)c1` showed a half-inhibitory concentration (IC50) of 540 nM.
Still for that read-out and setting: with `Cc1ccccc1CC(=O)Nc1ccc(NC(=O)[C@@H](N)CS)cc1C(=O)c1ccccc1` the figure was 400 nM; with `N[C@@H](CS)C(=O)Nc1ccc(NC(=O)CCCC(=O)O)c(C(=O)c2ccccc2)c1`, 550 nM; with `N[C@@H](CS)C(=O)Nc1ccc(NC(=O)Cc2ccc(C(F)(F)F)cc2)c(C(=O)c2ccccc2)c1`, 725 nM.
Still for that read-out and setting: with `COC(=O)CCCC(=O)Nc1ccc(NC(=O)[C@@H](N)CS)cc1C(=O)c1ccccc1` the figure was 2400 nM.

The test system of another assay is HL-60. The experiment in a line: Antiproliferative activity against HL60 cell line. Conditions: Homo sapiens. The format is functional. The method in brief:
(§1)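 Suspended human leukaemic lines (K-562, HL-60, THP-1) grown in RPMI 1640 with penicillin/streptomycin and 10% FBS. About 10 000 cells per well in bicarbonate medium without HEPES. Test substances added in serial twofold dilutions (1:2 to 1:1024). Incubation 72 h, 37 °C, 5% CO2, humidified. Cells counted electronically, each count the mean of three. GI50 read where the concentration–response curve crosses 50% of control counts.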
As for `N[C@@H](CS)C(=O)Nc1ccc(NC(=O)Cc2ccc(Br)cc2)c(C(=O)c2ccccc2)c1`, the concentration for 50% growth inhibition (GI50) amounted to 4200 nM.

The subject of the next assay is K562. The experiment in a line: Antiproliferative activity against K562 cell line. Format: functional. Particulars: Homo sapiens. The method in brief:
as §1
With `N[C@@H](CS)C(=O)Nc1ccc(NC(=O)Cc2ccc(Br)cc2)c(C(=O)c2ccccc2)c1`, halving of growth (GI50) required 7900 nM.
As for `Cc1ccc(CC(=O)Nc2ccc(NC(=O)[C@@H](N)CS)cc2C(=O)c2ccccc2)cc1`, the GI50 worked out at 8100 nM.

In another assay the test system is THP-1. The experiment in a line: Antiproliferative activity against THP-1 cell line. The format is functional. Conditions: Homo sapiens. The method, boiled down:
as §1
Turning to `N[C@@H](CS)C(=O)Nc1ccc(NC(=O)Cc2ccc(Br)cc2)c(C(=O)c2ccccc2)c1`, the GI50 amounted to 14900 nM.
